Reference: PMC9358981 (Journal of pharmacological and toxicological methods, 2021)
Entries after “also recorded” stand apart in the source; their conditions may differ. Where two headings read alike, the source gives them in different places.

How the values were obtained:
human S1R = human S1R (Homo sapiens, UniProt Q99720); assay: Radioligand competition binding with [3H]-; details: for Pseudo-Hill slope at the S1R: competition with [3H]-(+)-pentazocine; for S2R/S1R ratio (Ki S2R / Ki S1R): selectivity for S1R over S2R, fold
human S2R = human S2R (Homo sapiens, UniProt Q5BJF2); assay: Radioligand competition binding with [3H]-DTG at the S2R; details: for Pseudo-Hill slope at the S2R: competition with [3H]-DTG
MCF7-hS1R cells = assay: Bradykinin; type: cell-based, human; details: pre-treatment with sigma ligand
MN9D cells = assay: BDNF secretion via in situ ELISA; type: cell-based; details: for Efficacy of BDNF secretion / Stimulation of BDNF secretion (in words): 10 μM, MN9D cells; for Efficacy of BDNF secretion: normalized to the maximal response of 10 μM 4-PPBP
PC-6-15 cells = assay: NGF induced neurite sprouting; type: cell-based, rat; details: for Effect on neurite sprouting, ligand alone / Potentiation of NGF induced neurite sprouting: 24 hours; for Effect on neurite sprouting, ligand alone: 0.5% serum; for Potentiation of NGF induced neurite sprouting: co-treated with 0.3 ng/mL NGF
How it was run: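 PC12-derived PC-6-15 cells overexpressing trkA, kept in RPMI1640 with 10% horse serum, 5% FBS and 0.1 mg/mL G418. Plated on type I collagen in 0.5% serum medium. Treated 24 hours in duplicate with vehicle (DMSO 1:1000 v/v), test compound, NGF (0.3–100 ng/mL concentration-response), or test compound plus 0.3 ng/mL NGF. Neurite length/cell was total traced neurite length divided by total cell count.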

[1] = read-out: S1R affinity (Ki), displacement of 0.5 nM [3H]-(+)-pentazocine, MCF-7-S1R, mean ± SEM
[2] = 15 nM BD1063, Fractional Occupancy = [ligand]/([ligand]+Ki)

Sequence of human S1R (Q99720 whole entry): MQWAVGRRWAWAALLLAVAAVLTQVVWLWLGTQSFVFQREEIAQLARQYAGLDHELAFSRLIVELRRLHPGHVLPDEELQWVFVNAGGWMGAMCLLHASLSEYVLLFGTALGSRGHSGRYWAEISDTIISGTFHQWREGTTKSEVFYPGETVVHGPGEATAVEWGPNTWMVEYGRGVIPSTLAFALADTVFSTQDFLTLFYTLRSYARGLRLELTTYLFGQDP
Sequence of human S2R (Q5BJF2 whole entry): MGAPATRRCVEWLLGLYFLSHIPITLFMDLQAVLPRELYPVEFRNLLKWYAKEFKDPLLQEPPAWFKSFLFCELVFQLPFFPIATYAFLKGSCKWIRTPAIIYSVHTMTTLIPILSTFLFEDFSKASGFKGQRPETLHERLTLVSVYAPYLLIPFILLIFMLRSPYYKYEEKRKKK

CCN(CC)CCOCCOC(=O)C(CC)(CC)c1ccccc1 [Oxeladin]
Ki (human S1R): 25 ± 4.3 nM
Ki (human S2R): 148 ± 64 nM

CCCN(CCC)CCc1ccc(OC)c(OCCc2ccccc2)c1 [NE-100]
Pseudo-Hill slope at the S1R (human S1R): −3.1
Effect of sigma ligand on the bradykinin calcium response (MCF7-hS1R cells): no significant potentiation or suppression
Pseudo-Hill slope at the S2R (human S2R): near unity

CCC(C/C=C/c1ccccc1)(c1ccccc1)N(C)CC1CC1 (single isomer, unassigned; (+)) [(+)-Igmesine]
Ki (human S1R; [1]): 9.2 ± 2.2 nM
S2R/S1R ratio (Ki S2R / Ki S1R) (human S1R): 18
Efficacy of BDNF secretion (MN9D cells; 24 hrs, mean ± SEM): 0.42 ± 0.03
Stimulation of BDNF secretion (in words) (MN9D cells): BDNF secreting activity
Reversal of the BDNF response by S1R-selective concentration of BD1063 (MN9D cells; compound 10 μM + 15 nM BD1063, MN9D cells): could be reversed

CCN(CC)CCOCCOC(=O)C1(c2ccccc2)CCCC1 [Carbetapentane]
Effect on neurite sprouting, ligand alone (PC-6-15 cells): none of them had any effect
Potentiation of NGF induced neurite sprouting (PC-6-15 cells): none of them had any effect
Ki (human S1R): 19.8 ± 2.3 nM
S2R/S1R ratio (Ki S2R / Ki S1R) (human S1R): 3
Efficacy of BDNF secretion (MN9D cells; 24 hrs, mean ± SEM): 0.73 ± 0.05
Ki (human S2R): 55.7 ± 3.8 nM

(+)-SKF10047
Effect of sigma ligand on the bradykinin calcium response (MCF7-hS1R cells): no significant potentiation or suppression

CN1CCN(CCc2ccc(Cl)c(Cl)c2)CC1 [BD1063]
Calculated S1R occupancy (human S1R; [2]): 74%
Pseudo-Hill slope at the S1R (human S1R): equal to unity
Ki (human S1R; [1]): 5.6 ± 0.5 nM
S2R/S1R ratio (Ki S2R / Ki S1R) (human S1R): 38
Effect of sigma ligand on the bradykinin calcium response (MCF7-hS1R cells): no significant potentiation or suppression
Calculated S2R occupancy (human S2R; [2]): 7%
Pseudo-Hill slope at the S2R (human S2R): near unity

COCCCC/C(=N\OCCN)c1ccc(C(F)(F)F)cc1 [fluvoxamine]
Effect on neurite sprouting, ligand alone (PC-6-15 cells): none of them had any effect
Potentiation of NGF induced neurite sprouting (PC-6-15 cells): none of them had any effect

O=C(OCCN1CCOCC1)C1(c2ccccc2)CCCCC1 [PRE-084]
Effect on neurite sprouting, ligand alone (PC-6-15 cells): none of them had any effect
Potentiation of NGF induced neurite sprouting (PC-6-15 cells): none of them had any effect
Pseudo-Hill slope at the S1R (human S1R): −0.98
Effect of sigma ligand on the bradykinin calcium response (MCF7-hS1R cells): no significant potentiation or suppression
Stimulation of BDNF secretion (in words) (MN9D cells): no effect; also recorded: failed to stimulate BDNF secretion; also recorded: no activity
Pseudo-Hill slope at the S2R (human S2R): near unity

COc1cc2c(cc1OC)C(=O)C(CC1CCN(Cc3ccccc3)CC1)C2 (stereo not drawn) [Donepezil]
Stimulation of BDNF secretion (in words) (MN9D cells): BDNF secreting activity

CC(CN1c2ccccc2Sc2ccccc21)N(C)C (stereo not drawn) [Promethazine]
Potentiation of NGF induced neurite sprouting (PC-6-15 cells): neither 4-PPBP or promethazine enhanced NGF induced sprouting
Emax at 10 µM (MN9D cells; MN9D, read-out: Efficacy for BDNF secretion, % of the maximum response): 103%

CCCCOCCOC(=O)C(c1ccccc1)N(CC)CC (stereo not drawn) [Cas# 1796909-31-3, 2-Butoxyethyl 2-(diethylamino)-2-phenylacetate]
Stimulation of BDNF secretion (in words) (MN9D cells): BDNF secreting activity

c1ccc(CCCCN2CCC(c3ccccc3)CC2)cc1 [4-PPBP]
Effect on neurite sprouting, ligand alone (PC-6-15 cells): unable to stimulate neurite sprouting
Potentiation of NGF induced neurite sprouting (PC-6-15 cells): neither 4-PPBP or promethazine enhanced NGF induced sprouting; also recorded: nor did it potentiate NGF induced sprouting
Pseudo-Hill slope at the S1R (human S1R): −3.1
Effect of sigma ligand on the bradykinin calcium response (MCF7-hS1R cells): no significant potentiation or suppression
Secreted BDNF at maximal stimulation (MN9D cells; 10 μM 4-PPBP, 24 hrs, mean ± SEM, n = 3–10, baseline 75.4 ± 6.9): 128.6 ± 12.8 pg/mL
Efficacy of BDNF secretion (MN9D cells; 24 hrs, mean ± SEM): 1
Stimulation of BDNF secretion (in words) (MN9D cells): robust BDNF secretion response
Pseudo-Hill slope at the S2R (human S2R): near unity

CCC(C(=O)OCCOCCN(CC)CC)c1ccccc1 (stereo not drawn) [Butamirate]
Ki (human S1R): 17.2 ± 1.7 nM
Stimulation of BDNF secretion (in words) (MN9D cells): completely abolished the BDNF secretion activity
Ki (human S2R): 214 ± 41 nM

B1: NGF: nerve growth factor (βNGF, EMD Millipore) (protein, UniProt P01139 122-241, looked up)
Beta-nerve growth factor: SSTHPVFHMGEFSVCDSVSVWVGDKTTATDIKGKEVTVLAEVNINNSVFRQYFFETKCRASNPVESGCRGIDSKHWNSYCTTTHTFVKALTTDEKQAAWRFIRIDTACVCVLSRKATRRG
modifications: beta-NGF
Lowest concentration tested that induced neurite sprouting (PC-6-15 cells; 0.3 to 100 ng/mL tested): 0.3 ng/mL
